Data taken from ChEMBL document CHEMBL4251588, “2-Alkoxycarbonyl-3-arylamino-5-substituted thiophenes as a novel class of antimicrotubule agents: Design, synthesis, cell growth and tubulin polymerization inhibition” (Eur J Med Chem, 2018).
Calls of active or inactive are those of the source. The calls are words filed in the database; no cut-off is given here.

Columns and labels:
[1] = system: HeLa; experiment: Antiproliferative activity against human HeLa cells after 4 days by Coulter counter method; format: functional, cell-based; conditions: 96 h
In short: (§1)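 Cells suspended at 300,000–500,000 cells/mL; 100 μL suspension added to 100 μL of compound dilutions. Incubated at 37 °C for 2 days (L1210, FM3A), 3 days (CEM) or 4 days (HeLa), then counted by Coulter counter. IC50 is the concentration giving 50% inhibition of proliferation. Values are mean ± SD of two to three independent experiments.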

[2] = system: FM3A; experiment: Antiproliferative activity against mouse FM3A cells after 2 days by Coulter counter method; format: functional, cell-based; conditions: 48 h
In short: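 Cells suspended at 300,000–500,000 cells/mL; 100 μL suspension added to 100 μL of compound dilutions. Incubated at 37 °C for 2 days (L1210, FM3A), 3 days (CEM) or 4 days (HeLa), then counted by Coulter counter. Values are mean ± SD of two to three independent experiments.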

[3] = organism: Bos taurus; experiment: Inhibition of [3H]colchicine binding to bovine brain tubulin at 5 uM relative to control
In short: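 Reaction mixtures held 1 μM tubulin, 5 μM [3H]colchicine and 5 μM test compound. Inhibition of radiolabelled colchicine binding was measured by a previously described method.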

[4] = system: CCRF-CEM; experiment: Antiproliferative activity against human CEM cells after 3 days by Coulter counter method; format: functional, cell-based; conditions: 72 h; in short: as §1
[5] = system: L1210; experiment: Antiproliferative activity against mouse L1210 cells after 2 days by Coulter counter method; format: functional, cell-based; conditions: L1210, 48 h; in short: as §1
[6] = Inhibition of bovine brain tubulin polymerization in presence of GTP by spectrophotometric analysis; set-up: species or system Bos taurus
In short: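 0.4 mM GTP added, mixtures rewarmed to 30 °C in cuvettes and turbidity followed at 350 nm.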

[7] = system: PBL; experiment: Growth inhibition of resting human PBL after 72 hrs by MTT assay; format: cell-based
In short: (§2)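 Donor PBL isolated by density gradient, washed, held overnight at 1.0 × 10^6 cells/mL in RPMI-1640 with 10% FBS. Non-adherent cells reseeded at 5 × 10^5 cells/mL, with 2.5 μg/mL PHA (proliferating) or without it (resting), then given compound dilutions. MTT viability read after 72 h. GI50 is the concentration giving 50% growth reduction; mean ± SEM of two experiments.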

[8] = system: PBL; experiment: Growth inhibition of human PHA-stimulated PBL after 72 hrs by MTT assay; format: cell-based; in short: as §2
[9] = system: HeLa; experiment: Cell cycle arrest in human HeLa cells assessed as accumulation of cells at G2/M phase at 500 nM after 24 hrs by propidium iodide staining-based flow cytometric analysis
[10] = system: HeLa; experiment: Cell cycle arrest in human HeLa cells assessed as increase in cells at S phase at 500 nM after 24 hrs by propidium iodide staining-based flow cytometric analysis
[11] = system: HeLa; experiment: Cell cycle arrest in human HeLa cells assessed as reduction of cells at G1 phase up to 500 uM after 24 hrs by propidium iodide staining-based flow cytometric analysis; format: functional; conditions: in the assay text read “500 nM” for “500 uM”
In short: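 5 × 10^5 HeLa cells exposed to graded compound levels for 24 h; harvested, fixed in ice-cold 70% ethanol, lysed in buffer containing RNase A and 0.1% Triton X-100, PI-stained, DNA content read by flow cytometry. Phase percentages are means ± SEM of two independent experiments.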

[12] = system: HeLa; experiment: Induction of apoptosis in human HeLa cells at 125 to 500 nM after 24 to 48 hrs by annexin V-FITC/propidium iodide staining-based flow cytometric analysis; format: functional, cell-based
In short: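 Treated HeLa cells were harvested at 24 or 48 h and double-labeled with annexin-V-FITC, which marks exposed phosphatidylserine, and PI. Apoptotic fractions were measured by flow cytometry; mean ± SEM of three independent experiments.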

[13] = system: HeLa; experiment: Cell cycle arrest in human HeLa cells assessed as decrease in Cdk1 Y15 phosphorylated protein level at 250 nM after 24 to 48 hrs by Western blot analysis; format: functional, cell-based
In short: (§3)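 HeLa cells treated for 24 or 48 h at several concentrations, washed in ice-cold PBS, lysed on ice 30 min and spun at 15000 x g, 4 °C. 10 μg protein separated by SDS-PAGE, blotted, blocked in 3% BSA, probed overnight at 4 °C with primary antibodies, peroxidase secondary and ECL detection. Stripped membranes reprobed for β-actin as loading control.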

[14] = system: HeLa; experiment: Induction of mitochondrial depolarization in human HeLa cells at 100 to 250 nM by JC-1 staining-based flow cytometric analysis; format: functional, cell-based; conditions: TDE = time-dependent effect
In short: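 Mitochondrial potential followed in HeLa cells after 6, 12, 24 or 48 h of exposure. Cells stained with the lipophilic cation JC-1 and the fraction with low Δψmt scored by flow cytometry; mean ± SEM of three independent experiments.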

[15] = system: HeLa; experiment: Cell cycle arrest in human HeLa cells assessed as increase in cyclin B1 expression after 24 hrs by Western blot analysis; format: functional, cell-based; in short: as §3
[16] = system: HeLa; experiment: Induction of apoptosis in human HeLa cells assessed as decrease in Bcl-2 levels at 100 to 250 nM after 24 hrs by Western blot analysis; format: functional, cell-based
In short: (§4)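 HeLa cells exposed to compound for varied times, washed twice in ice-cold PBS, lysed on ice 30 min and spun 15000 x g at 4 °C. 10 μg protein per lane by SDS-PAGE, blotted, blocked in 3% BSA, primary antibodies (Bcl-2, Mcl-1) overnight at 4 °C, peroxidase secondary 60 min, ECL detection; membranes stripped and reprobed for β-actin as loading control.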

[17] = system: HeLa; experiment: Induction of apoptosis in human HeLa cells assessed as decrease in Mcl-1 levels at 100 to 250 nM after 24 hrs by Western blot analysis; format: functional, cell-based; in short: as §4
[18] = system: HeLa; experiment: Cell cycle arrest in human HeLa cells assessed as decrease in cyclin B1 expression after 48 hrs by Western blot analysis; format: functional, cell-based; in short: as §3
[19] = system: HeLa; experiment: Induction of ROS production in human HeLa cells at 250 nM after 12 to 24 hrs by H2DCFDA staining-based flow cytometric analysis; format: functional, cell-based
In short: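 HeLa cells treated for 6, 12, 24 or 48 h, then loaded with H2-DCFDA and ROS read by flow cytometry; mean ± SEM of three independent experiments.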

[20] = system: HeLa; experiment: Cell cycle arrest in human HeLa cells assessed as reduction in cdc25c expression at 100 nM after 24 hrs by Western blot analysis

| Structure (SMILES) | IC50 [1] | IC50 [2] | inhibition [3] | IC50 [4] | IC50 [5] | IC50 [6] | other results |
| --- | --- | --- | --- | --- | --- | --- | --- |
| COC(=O)c1sc(-c2ccc(F)cc2)cc1Nc1cc(OC)c(OC)c(OC)c1 | 880 nM | 720 nM | 41% | 530 nM | 560 nM | 2200 nM | – |
| COC(=O)c1sc(-c2cc(OC)c(OC)c(OC)c2)cc1Nc1cc(OC)c(OC)c(OC)c1 | 162000 nM | > 250000 nM | – | > 250000 nM | > 250000 nM | – | – |
| CCOC(=O)c1sc(-c2ccc(C)cc2)cc1Nc1cc(OC)c(OC)c(OC)c1 | 780 nM | 820 nM | – | 760 nM | 820 nM | – | – |
| COC(=O)c1sc(-c2ccc(C)cc2)cc1Nc1cc(OC)c(OC)c(OC)c1 | 260 nM | 180 nM | 70% | 180 nM | 150 nM | 1200 nM | GI50 [7]: 31700 nM; GI50 [8]: 20000 nM; Activity [9]: Active; Activity [10]: Active; Activity [11]: Active; Activity [12]: Active |
| COC(=O)c1sc(-c2ccc(OC)cc2)cc1Nc1cc(OC)c(OC)c(OC)c1 | 840 nM | 250 nM | 46% | 230 nM | 270 nM | 2000 nM | – |
| CCOC(=O)c1sc(-c2ccc(F)cc2)cc1Nc1cc(OC)c(OC)c(OC)c1 | 2100 nM | 1000 nM | – | 990 nM | 1100 nM | – | – |
| COc1ccc(/C=C\c2cc(OC)c(OC)c(OC)c2)cc1O [COMBRETASTATIN A4] | 2 nM | – | – | 2 nM | 3 nM | – | – |
| CCOc1ccc(-c2cc(Nc3cc(OC)c(OC)c(OC)c3)c(C(=O)OC)s2)cc1 | 4400 nM | 5700 nM | – | 5400 nM | 6300 nM | – | – |
| CCOC(=O)c1sc(-c2ccccc2)cc1Nc1cc(OC)c(OC)c(OC)c1 | 1400 nM | 980 nM | – | 930 nM | 1100 nM | – | – |
| COC(=O)c1sc(-c2cccc(OC)c2)cc1Nc1cc(OC)c(OC)c(OC)c1 | 800 nM | 990 nM | – | 690 nM | 1100 nM | – | – |
| COC(=O)c1sc(-c2ccc([N+](=O)[O-])cc2)cc1Nc1cc(OC)c(OC)c(OC)c1 | 1000 nM | 930 nM | – | 760 nM | 990 nM | – | – |
| CCOC(=O)c1sc(-c2ccc(Cl)cc2)cc1Nc1cc(OC)c(OC)c(OC)c1 | 9800 nM | 5100 nM | – | 4600 nM | 6000 nM | – | – |
| COC(=O)c1sc(-c2ccc(C(F)(F)F)cc2)cc1Nc1cc(OC)c(OC)c(OC)c1 | 1300 nM | 1100 nM | – | 810 nM | 1200 nM | – | – |
| CCOC(=O)c1sc(-c2ccc(OC)cc2)cc1Nc1cc(OC)c(OC)c(OC)c1 | 2300 nM | 1200 nM | – | 1100 nM | 1200 nM | – | – |
| COC(=O)c1sc(-c2ccc(Cl)c(Cl)c2)cc1Nc1cc(OC)c(OC)c(OC)c1 | 5000 nM | 4600 nM | – | 3300 nM | 5700 nM | – | – |
| COC(=O)c1sc(-c2ccc(OC)c(OC)c2)cc1Nc1cc(OC)c(OC)c(OC)c1 | 890 nM | 430 nM | 30% | 470 nM | 480 nM | 2700 nM | – |
| COC(=O)c1sc(-c2ccc(Cl)cc2)cc1Nc1cc(OC)c(OC)c(OC)c1 | 870 nM | 880 nM | – | 870 nM | 1100 nM | – | – |
| COC(=O)c1sc(-c2ccccc2)cc1Nc1cc(OC)c(OC)c(OC)c1 | 670 nM | 210 nM | 57% | 200 nM | 240 nM | 1300 nM | GI50 [7]: 45700 nM; GI50 [8]: 19000 nM; Activity [9]: Active; Activity [10]: Active; Activity [11]: Active; Activity [12]: Active |
| COC(=O)c1sc(-c2cccs2)cc1Nc1cc(OC)c(OC)c(OC)c1 | 160 nM | 160 nM | 62% | 160 nM | 130 nM | 1200 nM | Activity [13]: Active; GI50 [7]: 85700 nM; Activity [14]: Tde; GI50 [8]: 29300 nM; Activity [9]: Active; Activity [15]: Dose-dependent effect; Activity [16]: Active; Activity [17]: Active; Activity [10]: Active; Activity [18]: Active; Activity [19]: Active; Activity [11]: Active; Activity [12]: Active; Activity [20]: Active |
